Among the data in ChEMBL document CHEMBL1139204, “Synthesis and biological activity of 5-aza-ellipticine derivatives” (Bioorg Med Chem Lett, 2007) are IC50 and Activity values, retold here.

Activity calls are given as the source filed them. The calls are words filed in the database; no cut-off is given here. Some results are limits rather than exact numbers.

One assay relates to HCT-116. Nature of the assay: Growth inhibition of human HCT116 cells by MTT assay. It counts as functional, cell-based. An outline of the steps: (§1)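 MTT cytotoxicity assay in human colon adenocarcinoma HCT116 cells and murine NIH 3T3 fibroblast cells treated with the novel 5-aza-ellipticine derivatives; toxicity read by MTT reduction.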
A further assay relates to NIH3T3. Nature of the assay: Growth inhibition of mouse NIH3T3 cells by MTT assay. The format is cell-based. An outline of the steps:
as §1

The species entered for another assay is Homo sapiens. In words: Inhibition of topoisomerase 2-mediated kDNA de-catenation. An outline of the steps: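 Topoisomerase II decatenation of kinetoplast DNA (kDNA), run with a commercial kit following the manufacturer's recommended procedure. Decatenation depends on topo II double-strand break and re-ligation. A known topo II-active reference agent served as positive control.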

`COc1ccc2[nH]c3c(C)c4ccnc(NCCCN(C)CCCN)c4c(C)c3c2c1`: the IC50 was 70 nM with HCT-116 and 20 nM in the assay on NIH3T3.

On to `CC[n+]1c2ccnc(O)c2c(C)c2c3cc(OC)ccc3[nH]c21`, for which half-maximal inhibition in the assay on HCT-116 (IC50) was put at 3000 nM.

Consider `COc1ccc2[nH]c3nc4ccnc(NCCCN(C)CCCN)c4c(C)c3c2c1`, for which the result in the assay listed under Homo sapiens was Active. Moreover, the values for the IC50 in the assay with HCT-116 and with NIH3T3 were 300 nM and 600 nM, respectively.

For `COc1ccc2[nH]c3c(c(C)c4c(NCCCNCCCN)nccc4[n+]3C)c2c1`, inhibition in the assay with HCT-116 was half-maximal at 2000 nM (IC50).

As to `CC[n+]1c2ccnc(NCCCNCCCNc3nccc4c3c(C)c3c5cc(OC)ccc5[nH]c3[n+]4CC)c2c(C)c2c3cc(OC)ccc3[nH]c21`, inhibition with HCT-116 was half-maximal at 300 nM (IC50).

In the case of `COc1ccc2[nH]c3nc4ccnc(Cl)c4c(C)c3c2c1`, the IC50 with HCT-116 and with NIH3T3 was greater than 1000 nM each time.

In the assay on HCT-116, `COc1ccc2[nH]c3c(c(C)c4c(O)nccc4[n+]3C)c2c1` returned an IC50 of 200 nM.

In turn, `CC[n+]1c2ccnc(NCCCNCCCN)c2c(C)c2c3cc(OC)ccc3[nH]c21` came in with an IC50 in the assay on HCT-116 of 400 nM.

`Cc1c2ccncc2c(C)c2c1[nH]c1ccccc12` [ELLIPTECINE]: the result in the assay listed under Homo sapiens was Active. For the same compound, the IC50 with HCT-116 came out at 300 nM; with NIH3T3, 3 nM.

For `COc1ccc2[nH]c3nc4ccnc(NCCCNCCCN)c4c(C)c3c2c1`, the IC50 in the assay on NIH3T3 is 1000 nM.

On to `COc1ccc2[nH]c3c(c(C)c4c(NCCCN5CCN(CCCN)CC5)nccc4[n+]3C)c2c1`, for which the IC50 in the assay on HCT-116 was greater than 10000 nM.
